Activity calls are given as the source filed them. No cut-off for these calls is given here.
Key:
[1] = target: T1, Quinolone resistance protein NorA (Staphylococcus aureus) (UniProt P0A0J7); test: Inhibition of Staphylococcus aureus SA-1199B NorA expressed in Escherichia coli DH10B assessed as inhibition of Hoechst 33342 dye efflux at 10 uM after 150 to 160 secs by spectrofluorometric analysis in presence of 50 uM Mg2+
T1 sequence (whole entry): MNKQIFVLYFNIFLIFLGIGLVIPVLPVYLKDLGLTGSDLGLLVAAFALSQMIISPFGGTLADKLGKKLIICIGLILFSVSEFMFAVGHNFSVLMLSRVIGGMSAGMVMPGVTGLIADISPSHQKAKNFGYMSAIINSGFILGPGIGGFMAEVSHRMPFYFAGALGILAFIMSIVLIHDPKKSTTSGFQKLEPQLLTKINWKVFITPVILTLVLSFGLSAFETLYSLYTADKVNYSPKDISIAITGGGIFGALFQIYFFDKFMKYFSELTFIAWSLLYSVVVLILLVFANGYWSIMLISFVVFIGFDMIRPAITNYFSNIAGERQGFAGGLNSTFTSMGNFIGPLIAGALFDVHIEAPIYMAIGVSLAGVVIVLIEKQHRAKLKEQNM
In short: (§1)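 Everted membrane vesicles from E. coli DH10B carrying pTrcHis2C-norA, made by French press with 0.1 mM PMSF and 0.1 mg/mL DNase; pTrc99A vesicles serve as control. Vesicles at 80 µg protein/mL in 50 mM potassium HEPES, 8.5 mM NaCl, 2 mM MgCl₂, pH 7.2. Hoechst 33342 added, then Mg²⁺-ATP to energise, inhibitor at 150–160 s.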

[2] = target: T1, Quinolone resistance protein NorA (Staphylococcus aureus); test: Inhibition of Staphylococcus aureus SA-1199B NorA expressed in Escherichia coli DH10B assessed as inhibition of Hoechst 33342 dye efflux at 10 uM by spectrofluorometric analysis in presence of 50 uM Mg2+; in short: as §1

## CC(C)[C@@H]1NC(=O)[C@H](C)OC(=O)[C@@H](C(C)C)NC(=O)[C@@H](C(C)C)OC(=O)[C@H](C(C)C)NC(=O)[C@H](C)OC(=O)[C@@H](C(C)C)NC(=O)[C@@H](C(C)C)OC(=O)[C@H](C(C)C)NC(=O)[C@H](C)OC(=O)[C@@H](C(C)C)NC(=O)[C@@H](C(C)C)OC1=O
[1]
  inhibition: Active
[2]
  inhibition: Active

From ChEMBL document CHEMBL2157969, “Chalcone inhibitors of the NorA efflux pump in Staphylococcus aureus whole cells and enriched everted membrane vesicles” (Bioorg Med Chem, 2012)
